We go through two compounds from ChEMBL document CHEMBL3091364, “Benzyloxybenzylammonium chlorides: Simple amine salts that display anticonvulsant activity” (Bioorg Med Chem, 2013).

Activity calls are given as the source filed them. The rule behind the calls is not given here.

Assay [1] deals with Mus musculus. Briefly: Anticonvulsant activity in albino CF-1 mouse assessed as protection against maximal electroshock-induced seizures at 100 mg/kg, ip. Details: dose 100 mg/kg. It counts as functional, organism-based. The gist of the method:
(§1)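 Screened under the NINDS ASP in male albino Carworth Farms No. 1 mice (ip) or male albino Sprague-Dawley rats (ip or po), using MES, 6 Hz (32 mA) and subcutaneous pentylenetetrazol seizure tests. Initial qualitative tests used preset doses (e.g., 30, 50, 100 mg/kg). ED50 values with 95% confidence intervals came from dose–response data collected at the time of peak effect.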
On the technique in general: Protection in the maximal electroshock model is a classic sign of anticonvulsant action.

Assay [2] concerns Mus musculus. Briefly: Anticonvulsant activity in ip dosed albino CF-1 mouse assessed as protection against 6 Hz psychomotor seizure measured at 0.5 hrs. It counts as functional. The following applies: albino CF-1, ip. An outline of the steps: as §1

With `Fc1cccc(COc2ccccc2)c1`, the result in assay [1] was inactive.
For the compound `COC[C@@H](NC(C)=O)C(=O)NCc1ccccc1` [LACOSAMIDE], in assay [2], the ED50 came to 10 mg/kg.

What is called ED50 is the dose at which the effect has come halfway, by size or by number of responders.
